Assays:
Plasmodium falciparum [1] = test: Antiplasmodial activity against multidrug-resistant Plasmodium falciparum FCR-3 by [3H]-hypoxanthine incorporation assay; assay type: functional, organism-based, FCR-3/Gambia; details: Plasmodium falciparum, FCR-3/Gambia
Outline: (§1)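 Blood-stage P. falciparum 3D7 and FCR-3 were tested by a modified [3H]-hypoxanthine incorporation assay. Chloroquine was the reference in all runs.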

[2] = Solubility of the compound in DSPC:cholesterol:DSPE-PEG2000-Mal:DOPE-Rho lipid mixture at 250 uM; assay type: physicochemical
Outline: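 Compound added at 250 µM drug to the initial liposome lipid mixture (10 mM total lipid); precipitation and UV-visible absorbance above 300 nm assessed after encapsulation, removal of unencapsulated material and extraction with 1% w/v SDS in RPMI-A.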

[3] = Cytotoxicity against human HepG2A16 cells by MTT assay; assay type: cell-based; details: HepG2A16 cells
Outline: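 MTT viability assay on HepG2-A16 cells, giving CC50 values.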

Plasmodium falciparum [4] = test: Antiplasmodial activity against chloroquine-sensitive Plasmodium falciparum 3D7 by [3H]-hypoxanthine incorporation assay; assay type: functional, organism-based; details: Plasmodium falciparum, 3D7; outline: as §1
[5] = Selectivity index, ratio of CC50 for human HepG2A16 cells by MTT assay to IC50 for multidrug-resistant Plasmodium falciparum FCR-3; assay type: toxicity; details: HepG2A16 cells, read-out: Ratio CC50/IC50
Outline: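 HepG2-A16 human hepatoma cells were tested by MTT viability assay to give CC50. Blood-stage activity was measured against the multidrug-resistant P. falciparum FCR-3 strain by [3H]-hypoxanthine incorporation to give IC50. SI = CC50 HepG2 / FCR-3 IC50.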

[6] = Genotoxicity in Salmonella typhimurium TA1535 harboring pSK1002 assessed as umu gene induction at 0.001 mg/ml in presence of Sprague-Dawley rat liver S9 fraction after by SOS/umu assay relative to control; assay type: toxicity, organism-based; details: salmonella enterica subsp. enterica serovar typhimurium, read-out: FC
[7] = Genotoxicity in Salmonella typhimurium TA1535 harboring pSK1002 assessed as survival at 0.063 mg/ml in presence of Sprague-Dawley rat liver S9 fraction after by SOS/umu assay relative to control; assay type: toxicity, organism-based; details: salmonella enterica subsp. enterica serovar typhimurium, read-out: Survival
[8] = Genotoxicity in Salmonella typhimurium TA1535 harboring pSK1002 assessed as survival at 0.001 mg/ml in absence of Sprague-Dawley rat liver S9 fraction after by SOS/umu assay relative to control; assay type: toxicity, organism-based; details: salmonella enterica subsp. enterica serovar typhimurium, read-out: Survival
[9] = Genotoxicity in Salmonella typhimurium TA1535 harboring pSK1002 assessed as umu gene induction at 0.063 mg/ml in absence of Sprague-Dawley rat liver S9 fraction after by SOS/umu assay relative to control; assay type: toxicity, organism-based; details: salmonella enterica subsp. enterica serovar typhimurium, read-out: FC
[10] = Genotoxicity in Salmonella typhimurium TA1535 harboring pSK1002 assessed as umu gene induction at 0.008 mg/ml in presence of Sprague-Dawley rat liver S9 fraction after by SOS/umu assay relative to control; assay type: toxicity, organism-based; details: salmonella enterica subsp. enterica serovar typhimurium, read-out: FC
[11] = Genotoxicity in Salmonella typhimurium TA1535 harboring pSK1002 assessed as umu gene induction at 0.125 mg/ml in absence of Sprague-Dawley rat liver S9 fraction after by SOS/umu assay relative to control; assay type: toxicity, organism-based; details: salmonella enterica subsp. enterica serovar typhimurium, read-out: FC
[12] = Genotoxicity in Salmonella typhimurium TA1535 harboring pSK1002 assessed as umu gene induction at 0.002 mg/ml in presence of Sprague-Dawley rat liver S9 fraction after by SOS/umu assay relative to control; assay type: toxicity, organism-based; details: salmonella enterica subsp. enterica serovar typhimurium, read-out: FC
[13] = Genotoxicity in Salmonella typhimurium TA1535 harboring pSK1002 assessed as survival at 0.063 mg/ml in absence of Sprague-Dawley rat liver S9 fraction after by SOS/umu assay relative to control; assay type: toxicity, organism-based; details: salmonella enterica subsp. enterica serovar typhimurium, read-out: Survival
[14] = Genotoxicity in Salmonella typhimurium TA1535 harboring pSK1002 assessed as umu gene induction at 0.004 mg/ml in presence of Sprague-Dawley rat liver S9 fraction after by SOS/umu assay relative to control; assay type: toxicity, organism-based; details: salmonella enterica subsp. enterica serovar typhimurium, read-out: FC
[15] = Genotoxicity in Salmonella typhimurium TA1535 harboring pSK1002 assessed as survival at 0.125 mg/ml in absence of Sprague-Dawley rat liver S9 fraction after by SOS/umu assay relative to control; assay type: toxicity, organism-based; details: salmonella enterica subsp. enterica serovar typhimurium, read-out: Survival
[16] = Genotoxicity in Salmonella typhimurium TA1535 harboring pSK1002 assessed as survival at 0.125 mg/ml in presence of Sprague-Dawley rat liver S9 fraction after by SOS/umu assay relative to control; assay type: toxicity, organism-based; details: salmonella enterica subsp. enterica serovar typhimurium, read-out: Survival
[17] = Genotoxicity in Salmonella typhimurium TA1535 harboring pSK1002 assessed as survival at 0.008 mg/ml in presence of Sprague-Dawley rat liver S9 fraction after by SOS/umu assay relative to control; assay type: toxicity, organism-based; details: salmonella enterica subsp. enterica serovar typhimurium, read-out: Survival
[18] = Genotoxicity in Salmonella typhimurium TA1535 harboring pSK1002 assessed as survival at 0.016 mg/ml in presence of Sprague-Dawley rat liver S9 fraction after by SOS/umu assay relative to control; assay type: toxicity, organism-based; details: salmonella enterica subsp. enterica serovar typhimurium, read-out: Survival
[19] = Genotoxicity in Salmonella typhimurium TA1535 harboring pSK1002 assessed as umu gene induction at 0.001 mg/ml in absence of Sprague-Dawley rat liver S9 fraction after by SOS/umu assay relative to control; assay type: toxicity, organism-based; details: salmonella enterica subsp. enterica serovar typhimurium, read-out: FC
[20] = Genotoxicity in Salmonella typhimurium TA1535 harboring pSK1002 assessed as umu gene induction at 0.063 mg/ml in presence of Sprague-Dawley rat liver S9 fraction after by SOS/umu assay relative to control; assay type: toxicity, organism-based; details: salmonella enterica subsp. enterica serovar typhimurium, read-out: FC
[21] = Genotoxicity in Salmonella typhimurium TA1535 harboring pSK1002 assessed as umu gene induction at 0.031 mg/ml in presence of Sprague-Dawley rat liver S9 fraction after by SOS/umu assay relative to control; assay type: toxicity, organism-based; details: salmonella enterica subsp. enterica serovar typhimurium, read-out: FC
[22] = Genotoxicity in Salmonella typhimurium TA1535 harboring pSK1002 assessed as survival at 0.008 mg/ml in absence of Sprague-Dawley rat liver S9 fraction after by SOS/umu assay relative to control; assay type: toxicity, organism-based; details: salmonella enterica subsp. enterica serovar typhimurium, read-out: Survival
[23] = Genotoxicity in Salmonella typhimurium TA1535 harboring pSK1002 assessed as umu gene induction at 0.016 mg/ml in absence of Sprague-Dawley rat liver S9 fraction after by SOS/umu assay relative to control; assay type: toxicity, organism-based; details: salmonella enterica subsp. enterica serovar typhimurium, read-out: FC
[24] = Genotoxicity in Salmonella typhimurium TA1535 harboring pSK1002 assessed as survival at 0.001 mg/ml in presence of Sprague-Dawley rat liver S9 fraction after by SOS/umu assay relative to control; assay type: toxicity, organism-based; details: salmonella enterica subsp. enterica serovar typhimurium, read-out: Survival
[25] = Genotoxicity in Salmonella typhimurium TA1535 harboring pSK1002 assessed as survival at 0.004 mg/ml in absence of Sprague-Dawley rat liver S9 fraction after by SOS/umu assay relative to control; assay type: toxicity, organism-based; details: salmonella enterica subsp. enterica serovar typhimurium, read-out: Survival
[26] = Genotoxicity in Salmonella typhimurium TA1535 harboring pSK1002 assessed as umu gene induction at 0.031 mg/ml in absence of Sprague-Dawley rat liver S9 fraction after by SOS/umu assay relative to control; assay type: toxicity, organism-based; details: salmonella enterica subsp. enterica serovar typhimurium, read-out: FC
[27] = Genotoxicity in Salmonella typhimurium TA1535 harboring pSK1002 assessed as umu gene induction at 0.002 mg/ml in absence of Sprague-Dawley rat liver S9 fraction after by SOS/umu assay relative to control; assay type: toxicity, organism-based; details: salmonella enterica subsp. enterica serovar typhimurium, read-out: FC
[28] = Genotoxicity in Salmonella typhimurium TA1535 harboring pSK1002 assessed as umu gene induction at 0.004 mg/ml in absence of Sprague-Dawley rat liver S9 fraction after by SOS/umu assay relative to control; assay type: toxicity, organism-based; details: salmonella enterica subsp. enterica serovar typhimurium, read-out: FC
[29] = Genotoxicity in Salmonella typhimurium TA1535 harboring pSK1002 assessed as survival at 0.031 mg/ml in presence of Sprague-Dawley rat liver S9 fraction after by SOS/umu assay relative to control; assay type: toxicity, organism-based; details: salmonella enterica subsp. enterica serovar typhimurium, read-out: Survival
[30] = Genotoxicity in Salmonella typhimurium TA1535 harboring pSK1002 assessed as umu gene induction at 0.125 mg/ml in presence of Sprague-Dawley rat liver S9 fraction after by SOS/umu assay relative to control; assay type: toxicity, organism-based; details: salmonella enterica subsp. enterica serovar typhimurium, read-out: FC
[31] = Genotoxicity in Salmonella typhimurium TA1535 harboring pSK1002 assessed as umu gene induction at 0.016 mg/ml in presence of Sprague-Dawley rat liver S9 fraction after by SOS/umu assay relative to control; assay type: toxicity, organism-based; details: salmonella enterica subsp. enterica serovar typhimurium, read-out: FC
[32] = Genotoxicity in Salmonella typhimurium TA1535 harboring pSK1002 assessed as survival at 0.002 mg/ml in presence of Sprague-Dawley rat liver S9 fraction after by SOS/umu assay relative to control; assay type: toxicity, organism-based; details: salmonella enterica subsp. enterica serovar typhimurium, read-out: Survival
[33] = Genotoxicity in Salmonella typhimurium TA1535 harboring pSK1002 assessed as survival at 0.002 mg/ml in absence of Sprague-Dawley rat liver S9 fraction after by SOS/umu assay relative to control; assay type: toxicity, organism-based; details: salmonella enterica subsp. enterica serovar typhimurium, read-out: Survival
[34] = Genotoxicity in Salmonella typhimurium TA1535 harboring pSK1002 assessed as umu gene induction at 0.008 mg/ml in absence of Sprague-Dawley rat liver S9 fraction after by SOS/umu assay relative to control; assay type: toxicity, organism-based; details: salmonella enterica subsp. enterica serovar typhimurium, read-out: FC
[35] = Genotoxicity in Salmonella typhimurium TA1535 harboring pSK1002 assessed as survival at 0.004 mg/ml in presence of Sprague-Dawley rat liver S9 fraction after by SOS/umu assay relative to control; assay type: toxicity, organism-based; details: salmonella enterica subsp. enterica serovar typhimurium, read-out: Survival
[36] = Genotoxicity in Salmonella typhimurium TA1535 harboring pSK1002 assessed as survival at 0.031 mg/ml in absence of Sprague-Dawley rat liver S9 fraction after by SOS/umu assay relative to control; assay type: toxicity, organism-based; details: salmonella enterica subsp. enterica serovar typhimurium, read-out: Survival
[37] = Genotoxicity in Salmonella typhimurium TA1535 harboring pSK1002 assessed as survival at 0.016 mg/ml in absence of Sprague-Dawley rat liver S9 fraction after by SOS/umu assay relative to control; assay type: toxicity, organism-based; details: salmonella enterica subsp. enterica serovar typhimurium, read-out: Survival

Q: What does the source list for `COC(=O)c1ccc(C(O)CCN2CCN(C(c3ccccc3)c3ccccc3)CC2)cc1` (stereo unspecified)?
A: IC50 (Plasmodium falciparum [1]): 1460 nM; solubility [2]: Insoluble; CC50 [3]: 84000 nM; IC50 (Plasmodium falciparum [4]): 1690 nM; selectivity ratio [5]: 58

Q: Which fold induction at 0.001 mg/ml [6] does the source give for `O=[N+]([O-])c1ccccc1N1CCN(CCC(O)c2ccc(F)c3ccccc23)CC1` (stereo unspecified) here?
A: 1.4

Q: And the viability at 0.063 mg/ml [7]?
A: 63.8%

Q: And the viability at 0.001 mg/ml [8]?
A: 100%

Q: What about the fold induction at 0.063 mg/ml [9] of the same compound?
A: 0.8

Q: What about the fold induction at 0.008 mg/ml [10] of the same compound?
A: 1

Q: What about the fold induction at 0.125 mg/ml [11] of the same compound?
A: 0.5

Q: What about the fold induction at 0.002 mg/ml [12] of the same compound?
A: 0.7

Q: And the viability at 0.063 mg/ml [13]?
A: 118%

Q: And the fold induction at 0.004 mg/ml [14]?
A: 1.2

Q: What about the viability at 0.125 mg/ml [15] of the same compound?
A: 174%

Q: What about the viability at 0.125 mg/ml [16] of the same compound?
A: 76.2%

Q: What about the viability at 0.008 mg/ml [17] of the same compound?
A: 89.5%

Q: What about the viability at 0.016 mg/ml [18] of the same compound?
A: 64.5%

Q: What about the fold induction at 0.001 mg/ml [19] of the same compound?
A: 1.1

Q: What about the fold induction at 0.063 mg/ml [20] of the same compound?
A: 1.4

Q: And the fold induction at 0.031 mg/ml [21]?
A: 1.9

Q: What about the viability at 0.008 mg/ml [22] of the same compound?
A: 87.9%

Q: What about the fold induction at 0.016 mg/ml [23] of the same compound?
A: 2

Q: And the viability at 0.001 mg/ml [24]?
A: 77.8%

Q: What about the viability at 0.004 mg/ml [25] of the same compound?
A: 106%

Q: And the fold induction at 0.031 mg/ml [26]?
A: 1.5

Q: And the fold induction at 0.002 mg/ml [27]?
A: 0.9

Q: What about the fold induction at 0.004 mg/ml [28] of the same compound?
A: 0.9

Q: What about the viability at 0.031 mg/ml [29] of the same compound?
A: 63.2%

Q: What about the IC50 (Plasmodium falciparum [1]) of the same compound?
A: 2620 nM

Q: What about the fold induction at 0.125 mg/ml [30] of the same compound?
A: 1.3

Q: And the fold induction at 0.016 mg/ml [31]?
A: 1.9

Q: And the viability at 0.002 mg/ml [32]?
A: 84.3%

Q: And the CC50 [3]?
A: 19900 nM

Q: And the IC50 (Plasmodium falciparum [4])?
A: 920 nM

Q: What about the viability at 0.002 mg/ml [33] of the same compound?
A: 111%

Q: And the fold induction at 0.008 mg/ml [34]?
A: 1.7

Q: And the viability at 0.004 mg/ml [35]?
A: 92.2%

Q: What about the viability at 0.031 mg/ml [36] of the same compound?
A: 66.8%

Q: What about the selectivity ratio [5] of the same compound?
A: 8

Q: What about the viability at 0.016 mg/ml [37] of the same compound?
A: 50.6%

— ChEMBL document CHEMBL4152256, “Structure-activity relationship of new antimalarial 1-aryl-3-susbtituted propanol derivatives: Synthesis, preliminary toxicity profiling, parasite life cycle stage studies, target exploration, and targeted delivery” (Eur J Med Chem, 2018)
